An excerpt weighted towards active compounds, which were near 0.83% of everything screened.
OXTR potentiate = potentiators of human oxytocin receptor. CHO-OTR cells, Fluo-8 calcium fluorescence, potentiator mode; 0% = oxytocin EC15, 100% = EC100. activation, % at 3 µM. P30559. actives 0.061% (n = 320,000);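 active = activation above that plate's cutoff, the mean activation of tested compounds plus 3 SD, cut at about 6.6% in these data, passing the limit was not always enough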;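 also: 100% uses oxytocin at 75 nM as the full agonist control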
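Material: CHO-OTR cells, human receptor; compound dosing: single dose, 3.0 µM nominal final compound concentration; schedule: 6 min compound pre-incubation at room temperature, 100 s kinetic read; measured by: kinetic Fluo-8 calcium fluorescence; read-out basis: % activation vs EC15 and EC100 oxytocin; controls: EC15 oxytocin alone as 0%, 75 nM oxytocin as 100%; replicates: singlicate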
zfTRPN1 agonist = agonists of zebrafish TRPN1 channel; actives 0.18% (n = 220,000); activation, % at 3 µM; HEK293 zebrafish TRPN1-YFP, Fluo-8 calcium fluorescence; 100% = response to 87 µM carbachol; AID 1424;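 active = activation above its plate's cutoff, the mean activation of test wells on that plate plus 3 SD, cut at about 19% in these data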;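 also: 0% = DMSO alone and 100% = 87 µM carbachol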
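Material: zebrafish TRPN1-YFP in HEK293 cells. Doses: one dose of 3 µM, 0.3% DMSO. Incubation: dye 1 h 37 °C plus 30 min RT. Measured by: intracellular calcium fluorescence with Fluo-8.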
OXTR agonist = activates the human oxytocin receptor; actives 0.32% (n = 320,000); activation, % at 3 µM; CHO-OTR cells, Fluo-8 calcium fluorescence; normalized: DMSO 0%, oxytocin 100%;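 active = activation above the mean of all tested compounds plus 3 SD, cutoff set per screening run, cut at about 20% in these data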;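 also: peak over basal fluorescence ratio from a 100 s FLIPR kinetic read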
CRFBP-R2 agonist = agonists of human CRF-binding protein/CRF-R2 receptor complex; activation, % at 13.2 µM; AID 588473; HEK293 CRF-R2/CRF-BP, calcium dye fluorescence (FLIPR); percent of saturating CRF peptide response; actives 0.46% (n = 350,000);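 active = activation of at least 50%, plus an integration ratio under a set limit after plate pattern correction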;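 also: plate controls were neutral control wells without compound for no effect and CRF at EC100 for full effect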
V1R ag counter = counter-screen for oxytocin receptor agonists: human V1a receptor agonists; P37288; CHO-V1R cells, Fluo-8 calcium fluorescence, agonist mode; 0% DMSO, 100% 3 nM vasopressin; activation, % at 3 µM; actives 0.25% (n = 320,000); AID 2797;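 active = activation above the mean activation of all tested compounds plus 3 SD, per screening run, cut at about 20% in these data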;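 also: signal is peak over basal fluorescence ratio across a 100 second FLIPR read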
TRPML3 ag = human mucolipin-3 channel agonism. Q8TDD5. HEK293 TRPML3-YFP, Fluo-8 calcium fluorescence; 100% = the carbachol control signal. activation, % at 3 µM. actives 0.29% (n = 220,000);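 active = activation above its plate's cutoff, the mean activation of the plate's test wells plus 3 SD, cut at about 12% in these data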;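 also: 0% = DMSO only wells and 100% = carbachol wells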
Target sequence (Q8TDD5 whole entry, looked up): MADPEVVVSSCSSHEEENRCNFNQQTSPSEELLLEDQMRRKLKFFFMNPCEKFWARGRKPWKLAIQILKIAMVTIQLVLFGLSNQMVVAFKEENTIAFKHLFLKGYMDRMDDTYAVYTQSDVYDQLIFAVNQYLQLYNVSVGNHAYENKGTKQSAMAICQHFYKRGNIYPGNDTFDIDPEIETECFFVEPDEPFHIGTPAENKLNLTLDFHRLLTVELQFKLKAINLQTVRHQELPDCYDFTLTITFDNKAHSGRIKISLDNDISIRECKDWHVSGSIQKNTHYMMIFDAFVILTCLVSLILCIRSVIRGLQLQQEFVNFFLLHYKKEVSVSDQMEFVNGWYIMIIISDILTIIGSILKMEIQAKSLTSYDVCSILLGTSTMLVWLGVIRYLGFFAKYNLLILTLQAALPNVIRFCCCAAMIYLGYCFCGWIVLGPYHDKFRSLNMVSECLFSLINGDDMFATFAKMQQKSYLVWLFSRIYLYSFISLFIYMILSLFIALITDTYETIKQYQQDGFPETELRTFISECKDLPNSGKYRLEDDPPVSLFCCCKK
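Material: TRPML3-YFP stable HEK293 cells | Dosing: One concentration, 3 µM nominal, 0.3% DMSO | Timing: 125 s total fluorescence read per well | Technique: Fluo-8 calcium dye fluorescence, ex 470-495, em 515-575 nm | Measure: Percent activation from peak-to-basal fluorescence ratio, scaled between DMSO and carbachol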
* hit, by the source's call; . = no result shown.

SMILES	OXTR potentiate	zfTRPN1 agonist	OXTR agonist	CRFBP-R2 agonist	V1R ag counter	TRPML3 ag
O=[N+]([O-])c1cc(/C=N/N/C(=N/c2ccccn2)c2ccccn2)ccc1O	-2	-1	-1	66*	0	0
Cc1ccc(SCC(=O)Nc2cc([N+](=O)[O-])ccc2O)cc1	-27	24*	18	80*	12	19*
Cn1c(SCC(=O)NC2CCCCC2)nnc1-c1ccccc1O	-4	.	0	1	1	.
CN1C2CCC1/C(=C\c1ccc(F)cc1)C(=O)/C2=C/c1ccc(F)cc1	3	0	0	2	-1	0
COC(=O)CN1C(=O)S/C(=C/c2ccc(N3CCCCC3)o2)C1=O	-5	1	8	57*	3	1
CCOc1ccc(/C=N/OCC(=O)NC(c2ccccc2)c2ccccc2)cc1	-12	0	8	54*	7	0
CCOC(=O)c1ccc(NC(=O)c2cccc3c2C(=O)N(CC2CCCO2)C3)cc1 (configuration not stated)	-9	.	-2	82*	-1	.
CCc1ccc[n+](-c2[nH]c(=O)sc2/C=N/NC([S-])=Nc2ccccc2)c1	-6	7	2	85*	4	3
COc1ccccc1C(=O)NC(=O)COC(=O)c1nc2nc(C)cc(C)n2n1	-5	.	0	-1	0	.
CCCN1C(=O)/C(=C/c2c(NCCCOC(C)C)nc3c(C)cccn3c2=O)SC1=S	-12	3	5	191*	4	1
CSC1=NSC2=NC(=O)/C(=C/c3coc4ccccc4c3=O)C(=N)N12	-12	36*	176*	313*	88*	10
Cn1cccc1/C=N/n1c(-c2ccc(Cl)cc2Cl)n[nH]c1=S	-23	12	26*	22	21*	7
CC1CN(C(=O)COC(=O)/C=C/c2cccc([N+](=O)[O-])c2)CC(C)O1 (configuration not stated)	-2	.	0	2	0	.
O=C1NC(=S)S/C1=C\c1cc(Cl)cc(Cl)c1O	.	.	.	83*	.	.
CS(=O)(=O)c1ccc2c(c1)sc1nc(=O)c(/C=C3/C=CC(=O)C(O)=C3)c(N)n12	-8	0	1	28	0	1
O=C(Oc1ccc2c(c1)O/C(=C\c1ccncc1)C2=O)c1cccs1	-2	2	3	8	6	1
N#CC1=C(N)Oc2cc(O)c(Cl)cc2C1c1cccnc1 (configuration not stated)	.	.	.	22	.	.
COc1cc(C=CC(=O)N2CCN(CC(=O)N3CCCC3)CC2)cc(OC)c1OC	.	.	.	0	.	.
COc1ccc(F)cc1S(=O)(=O)n1nc(C)cc1C	-12	.	0	-1	1	.
CCSc1nnc(-c2sc3nnc(-c4ccccc4)c(-c4ccccc4)c3c2N)o1	-2	5	12	116*	14	1
COc1cc(OC)cc(C(=O)NC(=S)NNC(=O)[C@H]2C[C@@H]2c2ccccc2)c1	-16	34*	23*	163*	2	19*
Cc1cccc(OCC(=O)NC(=S)NNC(=O)c2ccncc2)c1	-15	.	-1	-2	2	.
Cc1ccc2oc(=O)c(/C=C(\O)c3ccccc3)nc2c1	-2	1	1	71*	1	1
CC(c1ccccc1)N1CC(C(=O)Nc2ccc(F)cc2)CC1=O (configuration not stated)	-4	.	1	-1	1	.
CC(C#N)(CCc1ccccn1)CCc1ccccn1	.	.	.	0	.	.
SMILES	OXTR potentiate	zfTRPN1 agonist	OXTR agonist	CRFBP-R2 agonist	V1R ag counter	TRPML3 ag
O=C1OC2(c3ccccc31)c1cc(I)c(O)c(I)c1Oc1c2cc(I)c(O)c1I	-26	.	670*	.	659*	.
O=C(O)c1ccccc1N/N=C/c1c(Sc2nnnn2-c2ccccc2)nc2ccccn2c1=O	-4	4	10	32	11	2
CCOc1cc(C)nc(N2CCC(C(=O)NC3CC3)CC2)n1	.	.	.	0	.	.
CN(CC(=O)NC1CCCc2ccccc21)C1CCCCC1 (configuration not stated)	-7	-1	0	0	-1	1
CCN1CCN(CCNC(=O)c2cn(Cc3ccccc3F)nn2)CC1	-8	28*	0	-2	2	0
Cc1ccc(S(=O)(=O)N2CCCC2)cc1[N+](=O)[O-]	-2	1	-2	-2	0	0
Cc1ccc2oc(=O)c(/C=C(\O)c3cccs3)nc2c1	-5	6	1	120*	1	2
CCOC(=O)N1CCN(Cc2nc3cc(NC(=O)c4ccco4)ccc3n2C)CC1	-5	.	0	-1	0	.
O=C(CC1CCCCC1)c1c(O)c2ccccc2oc1=O	-3	1	-1	70*	0	0
Cn1c(=O)c(C(=O)COc2ccc(C#N)cc2)c(N)n(Cc2ccccc2)c1=O	-38	4	32*	55*	28*	2
CC(=O)Oc1c(C)cc(Cl)cc1C(=O)Nc1ccc([N+](=O)[O-])cc1Cl	-17	26*	16	83*	13	9
COc1ccc2c(c1)CCC1(C)CC(=O)C(Br)=C21 (configuration not stated)	.	.	.	-2	.	.
O=C(NN=C1CCCC1)c1sc2ccccc2c1Cl	-9	1	-1	-1	0	1
COc1ccc(C(=O)NC(=S)NNC(=O)[C@H]2C[C@@H]2c2ccccc2)cc1OC	-12	5	3	38	3	7
CC(OC(=O)CCN1C(=O)C2CC=CCC2C1=O)C(=O)Nc1ccc(F)cc1 (configuration not stated)	.	.	.	-2	.	.
CC(CC(=O)O)CC(=O)Nc1cc([N+](=O)[O-])ccc1O (configuration not stated)	2	1	-1	-2	0	1
FC(F)C(F)(F)c1cc(-c2ccc(Cl)cc2)n[nH]1	-19	7	21*	28	22*	3
CC(C)NC(=O)Nc1ccc2c(c1)C(=O)N([C@H](C)CO)C[C@H](C)[C@@H](CN(C)S(=O)(=O)c1cn(C)cn1)O2	-2	.	1	3	2	.
Cc1cc(NC(=O)CN2C(=O)NC(C)(c3ccccc3Cl)C2=O)no1 (configuration not stated)	4	.	2	-2	1	.
COc1cc2c(cc1OC)C(c1c(Cl)cccc1Cl)NC(=O)C2 (configuration not stated)	-2	.	-1	52*	-1	.

Screening data as filed in PubChem BioAssay.
